NR2E3 ag-1 = NR2E3 agonists in two-hybrid cells, primary screen, cell-based, luminescence, CHO-S, Gal4-NCOR/VP16-NR2E3 | Photoreceptor-specific nuclear receptor (Homo sapiens), Q9Y5X4 | luciferase | inhibition of corepressor binding, % at 3.98 µM | 360,000 tested, 0.35% active | AID 602229, 2012;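 active means inhibition above the mean of all tested compounds plus 3 SD, cut at about 70% in these data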;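 further: 0% = DMSO with NR2E3 transfected cells and 100% = cells lacking NR2E3 construct; higher means lower luciferase signal from less NR2E3 corepressor binding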
Target sequence (Q9Y5X4 whole entry, looked up, the tested form may be a part): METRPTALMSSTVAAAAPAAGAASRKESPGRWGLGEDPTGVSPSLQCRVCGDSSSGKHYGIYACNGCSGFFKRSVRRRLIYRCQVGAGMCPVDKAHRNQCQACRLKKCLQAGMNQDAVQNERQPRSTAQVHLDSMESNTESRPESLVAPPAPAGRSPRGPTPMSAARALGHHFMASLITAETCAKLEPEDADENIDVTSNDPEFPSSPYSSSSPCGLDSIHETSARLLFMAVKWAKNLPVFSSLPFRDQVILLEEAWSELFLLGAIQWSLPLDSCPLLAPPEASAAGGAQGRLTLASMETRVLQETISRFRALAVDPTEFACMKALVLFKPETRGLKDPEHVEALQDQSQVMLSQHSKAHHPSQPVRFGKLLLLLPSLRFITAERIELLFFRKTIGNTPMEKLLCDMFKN
PG9 Ab binder = binders of HIV-1 gp120 antibody PG9, primary screen, biochemical, TR-FRET; HIV-1 gp120 / PG9 antibody interaction; TR-FRET gp120-PG9 antibody binding; inhibition, % at 6.7 µM; 360,000 tested, 0.43% active; in the data active means inhibition above about 8.5%
NR1D1 modulator = modulators of Rev-erb alpha DNA binding, primary screen, biochemical, FITC-DNA, fluorescence polarization, uHTS; 370,000 tested, 0.79% active; Rev-erbα–FITC-DNA binding, 90 min; activity, % at 10 µM; Nuclear receptor subfamily 1 group D member 1 (Homo sapiens), P20393;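 active means activity above about 14%, limit read from the data; passing the limit was not always enough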;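 further: 0% = DMSO wells with 35 nM protein and 100% = DMSO wells with 750 nM protein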
NR2E3 ag-2 = inhibitors of NR2E3-RetCOR corepressor binding, primary screen, NR2E3 agonist project, biochemical, TR-FRET, GST-NR2E3, biotin-RetCOR; AID 2300, 2010; 320,000 tested, 0.12% active; Photoreceptor-specific nuclear receptor (Homo sapiens), Q9Y5X4; 1536-well; inhibition of corepressor binding, % at 4.78 µM;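 active means percent inhibition above the cutoff of mean plus 3 SD of all tested compounds, set per screening campaign, cut at about 20% in these data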;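 further: 0% = DMSO wells and 100% = biotin wells as full block of FRET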
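System: GST-tagged NR2E3 plus biotinylated RetCOR corepressor; Amount: 1.35 nM GST-tagged NR2E3 final; Dosing: single nominal compound dose of 4.8 µM; Schedule: 5 h incubation at 4 °C; Technique: TR-FRET with europium anti-GST and streptavidin-D2, 340 nm excitation; Controls: biotin wells as high control, 0.6% DMSO wells as low control.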
PG9 bind confirm = binders of anti-gp120 antibody PG9, confirmation, biochemical, TR-FRET. 1,500 tested, 90% active. shares compounds with PG9 Ab binder. TR-FRET PG9 antibody binding. inhibition, % at 6.7 µM; in the data active means inhibition above about 9%
PGV04 counter = binders of control antibody PGV04, counter-screen for PG9 antibody binder project, biochemical, TR-FRET, distinct HIV envelope site; shares compounds with PG9 Ab binder; TR-FRET PGV04 antibody-gp120 binding; inhibition, % at 6.7 µM; 1,500 tested, 95% active; in the data active means inhibition above about 9.5%
PG9 bind DR = small-molecule binders of antibody PG9, dose response, biochemical, TR-FRET, HIV-1 gp120 antibody | shares compounds with PG9 Ab binder | TR-FRET PG9 antibody-gp120 binding inhibition | IC50, µM | 95 tested, under 10 active | AID 651848, 2012; in the data active means IC50 below about 10 µM
PGV04 DR counter = binders of control antibody PGV04, dose response, counter-screen for PG9 antibody binder project, biochemical, TR-FRET, distinct HIV envelope site | shares compounds with PG9 Ab binder | IC50, µM | TR-FRET binding to control antibody PGV04 | 95 tested, 20% active
PG126 DR counter = binders of control antibody PG126, dose response, counter-screen for PG9 antibody binder project, biochemical, TR-FRET, distinct HIV envelope site; shares compounds with PG9 Ab binder; TR-FRET binding to antibody PG126, counterscreen; IC50, µM; 95 tested, 20% active
* = called active by the depositor. Hits are enriched below; roughly 1.4% of the tested compounds scored in any of these assays. Unless noted, no stated cut-off is given here; in the data, active means IC50 below about 9 µM; inactive means the rest.

COc1ccc(NC(=O)c2oc3ccccc3c2NC(=O)C2CC2)cc1 was read as NR2E3 ag-1 -33.6, PG9 Ab binder 11.9*, NR1D1 modulator 18.5, NR2E3 ag-2 0.7, PG9 bind confirm 9.0*, PGV04 counter 9.2, PG9 bind DR >67, PGV04 DR counter inactive and PG126 DR counter inactive.
COC(=O)[C@]12C[C@H](CC(=O)NCCC(C)C)C(=O)N(Cc3ccc(Cl)cc3Cl)C1=C[C@H](C(C)(C)C)O[C@@H]2C was read as NR1D1 modulator -1.0.
`C/C(=C/c1c[n+](Cc2ccc3c(c2)OCO3)c(N)[nH]1)Cn1[nH]c(=O)n(-c2ccccc2)c1=O` gave NR1D1 modulator -3.1.
`COc1cccc(C2/C(=C(\O)c3ccc4c(c3)OCCO4)C(=O)C(=O)N2CCCn2ccnc2)c1` (stereo not drawn) gave NR2E3 ag-1 -44.0, PG9 Ab binder 12.1*, NR1D1 modulator -6.9, NR2E3 ag-2 6.5, PG9 bind confirm 19.7* and PGV04 counter 23.3*.
N#Cc1nc(-c2ccccc2Cl)oc1N1CCCCC1 was read as NR2E3 ag-1 -53.5, PG9 Ab binder -0.7, NR1D1 modulator 0.4 and NR2E3 ag-2 0.1.
Screening COc1ccc2[nH]c3c(=S)nc[nH]c3c2c1 returned NR2E3 ag-1 -23.2, PG9 Ab binder 49.5*, NR1D1 modulator 0.5, NR2E3 ag-2 -3.1, PG9 bind confirm 25.9*, PGV04 counter 25.5*, PG9 bind DR >67, PGV04 DR counter >67 and PG126 DR counter >67.
For O=C1C(=O)N(CCCn2ccnc2)C(c2ccc(Cl)cc2)/C1=C(\O)c1ccc2c(c1)OCCO2 (stereo not drawn) the results were NR2E3 ag-1 -10.6, PG9 Ab binder 27.4*, NR1D1 modulator 1.2, NR2E3 ag-2 13.7, PG9 bind confirm 15.8* and PGV04 counter 20.9*.
Screening COc1ccc(C(=O)Nc2ccnn2C2CCN(Cc3ccn[nH]3)CC2)cc1 returned NR2E3 ag-1 6.1, PG9 Ab binder -0.1, NR1D1 modulator -1.2 and NR2E3 ag-2 -1.4.
Cc1nc(SCCC(=O)O)c2ccccc2n1 was read as NR2E3 ag-1 10.3, PG9 Ab binder 22.5*, NR2E3 ag-2 8.5, PG9 bind confirm 18.6* and PGV04 counter 24.5*.
`O=C1C(=O)N(CCCn2ccnc2)C(c2ccc(Br)cc2)/C1=C(\O)c1ccc2c(c1)OCCO2` (stereo not drawn) gave NR2E3 ag-1 -2.9, PG9 Ab binder 13.9*, NR1D1 modulator 9.9, NR2E3 ag-2 14.5, PG9 bind confirm 13.3* and PGV04 counter 15.1*.
Cc1c(-c2ccc(F)cc2)nc(N)c(C#N)c1-c1cccnc1 was read as NR2E3 ag-1 -24.0, PG9 Ab binder 2.4, NR1D1 modulator 0.1 and NR2E3 ag-2 -0.6.
Screening COc1ccc(-n2c(SCC(=O)NCC3CCCO3)nnc2-c2ccncc2)cc1 (stereo not drawn) returned NR1D1 modulator -3.4.
COc1cc(OC)cc(C(=O)NC2CCSC2=O)c1 (stereo not drawn) was read as NR2E3 ag-1 20.7, PG9 Ab binder 15.5*, NR1D1 modulator -1.6, NR2E3 ag-2 2.6, PG9 bind confirm 3.6 and PGV04 counter 38.8*.
Nc1nc2c(ncn2[C@@H]2O[C@H](CNC(=O)[C@H](N)Cc3ccccc3)[C@@H](O)[C@H]2O)c(=O)[nH]1 was read as NR2E3 ag-1 1.5, PG9 Ab binder -0.9 and NR1D1 modulator -4.0.
Screening O=C(O)CCSc1ccc2ccccc2n1 returned NR2E3 ag-1 -47.1, PG9 Ab binder 18.0*, NR1D1 modulator -2.7, NR2E3 ag-2 15.3, PG9 bind confirm 18.8* and PGV04 counter 20.2*.
`COC(=O)[C@]12C[C@H](CC(=O)NCc3cccc4ccccc34)C(=O)N(CCc3ccc(OC)c(OC)c3)C1=C[C@H](C(C)C)O[C@@H]2C1CC1` gave NR1D1 modulator 8.3.
For Cc1csc2c(=O)sc(NC(=O)c3ccco3)nc12 the results were NR2E3 ag-1 4.8, PG9 Ab binder 37.4*, NR1D1 modulator -4.2, NR2E3 ag-2 -0.5, PG9 bind confirm 48.6* and PGV04 counter 78.0*.
COc1ccc2c(c1)CCC1(C)CC(=O)C(Br)=C21 (stereo not drawn) was read as NR2E3 ag-1 -17.1, PG9 Ab binder 14.1*, NR1D1 modulator 10.9, PG9 bind confirm 23.6* and PGV04 counter 46.7*.
For Cc1cccc(C(=O)NCC(=O)OCC(=O)c2ccc(Br)s2)c1 the results were NR2E3 ag-1 10.0, PG9 Ab binder 8.8*, NR1D1 modulator 6.2, PG9 bind confirm 14.4* and PGV04 counter 20.9*.
For Cc1csc2c(=O)sc(NC(=O)c3cccs3)nc12 the results were NR2E3 ag-1 -6.3, PG9 Ab binder 63.7*, NR1D1 modulator 12.7, NR2E3 ag-2 -1.6, PG9 bind confirm 65.8* and PGV04 counter 87.8*.
CCc1nc2ccccc2c(C(=O)OCC(=O)C(C)(C)C)c1C was read as NR2E3 ag-1 -0.1, PG9 Ab binder -1.5, NR1D1 modulator 0.3 and NR2E3 ag-2 3.4.
Screening CC(=O)c1cc(-c2cccc(C(C)C)c2)c(=O)n2c1CCC2 returned NR1D1 modulator 1.5.
